Source: ChEMBL document CHEMBL4342521 (J Med Chem, 2020)
pEC50, pIC50: −log10 of the molar value. Calls of active or inactive are those of the source. The rule behind the calls is not given here.

How the values were obtained:
Histone deacetylase 1 = Histone deacetylase 1 (Homo sapiens, UniProt Q13547); test: Inhibition of recombinant HDAC1 (unknown origin) using Boc-Lys(acetyl)-AMC as substrate preincubated for 1 hr followed by substrate addition and measured after 2 hrs by fluorescence based micro plate reader analysis
Chain of Histone deacetylase 1 (Q13547 whole entry): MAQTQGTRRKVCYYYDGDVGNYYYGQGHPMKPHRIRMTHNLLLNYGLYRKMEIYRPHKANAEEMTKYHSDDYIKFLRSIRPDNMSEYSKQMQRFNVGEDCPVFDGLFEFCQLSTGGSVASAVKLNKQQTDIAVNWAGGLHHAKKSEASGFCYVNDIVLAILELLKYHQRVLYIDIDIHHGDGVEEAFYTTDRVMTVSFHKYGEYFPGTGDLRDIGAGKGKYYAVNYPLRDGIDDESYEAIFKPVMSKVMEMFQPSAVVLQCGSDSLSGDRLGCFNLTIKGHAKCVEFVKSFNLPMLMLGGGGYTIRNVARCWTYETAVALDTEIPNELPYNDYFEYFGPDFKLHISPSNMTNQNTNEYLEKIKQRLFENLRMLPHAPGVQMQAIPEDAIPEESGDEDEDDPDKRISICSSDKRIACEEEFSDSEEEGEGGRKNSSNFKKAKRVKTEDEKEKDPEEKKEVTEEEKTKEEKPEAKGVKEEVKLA

Histone deacetylase 2 = Histone deacetylase 2 (Homo sapiens, UniProt Q92769)
Chain of Histone deacetylase 2 (Q92769 whole entry): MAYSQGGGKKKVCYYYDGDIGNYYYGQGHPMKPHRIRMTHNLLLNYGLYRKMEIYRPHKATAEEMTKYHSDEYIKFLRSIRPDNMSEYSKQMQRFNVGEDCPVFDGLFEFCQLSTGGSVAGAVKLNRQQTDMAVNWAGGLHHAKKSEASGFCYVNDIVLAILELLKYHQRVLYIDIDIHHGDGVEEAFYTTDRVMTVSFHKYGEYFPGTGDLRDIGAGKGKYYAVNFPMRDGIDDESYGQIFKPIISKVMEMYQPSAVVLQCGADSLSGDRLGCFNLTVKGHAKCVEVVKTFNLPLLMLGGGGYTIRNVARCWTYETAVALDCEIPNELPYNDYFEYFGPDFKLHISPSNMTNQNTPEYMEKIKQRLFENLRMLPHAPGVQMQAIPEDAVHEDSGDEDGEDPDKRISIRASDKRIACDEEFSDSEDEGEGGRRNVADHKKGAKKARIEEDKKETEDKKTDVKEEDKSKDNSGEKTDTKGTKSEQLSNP

[1] = molecular target: Histone deacetylase 3/Nuclear receptor corepressor 2 (HDAC3/NCoR2) (Homo sapiens, UniProt O15379); test: biochemical; set-up: species or system Sf9
Chain of Histone deacetylase 3/Nuclear receptor corepressor 2 (HDAC3/NCoR2) (O15379 whole entry): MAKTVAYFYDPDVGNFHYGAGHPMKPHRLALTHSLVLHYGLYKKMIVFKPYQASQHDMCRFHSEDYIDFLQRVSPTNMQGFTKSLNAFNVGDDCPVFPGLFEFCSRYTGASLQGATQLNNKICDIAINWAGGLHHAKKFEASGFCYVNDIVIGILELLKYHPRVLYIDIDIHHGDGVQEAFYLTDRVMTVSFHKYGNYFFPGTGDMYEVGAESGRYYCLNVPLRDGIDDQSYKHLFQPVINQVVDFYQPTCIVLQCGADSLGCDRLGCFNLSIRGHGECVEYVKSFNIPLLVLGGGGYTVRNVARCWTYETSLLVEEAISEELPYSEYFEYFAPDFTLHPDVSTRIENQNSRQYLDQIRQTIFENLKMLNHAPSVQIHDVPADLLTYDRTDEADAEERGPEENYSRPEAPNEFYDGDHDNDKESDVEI
Chain of Histone deacetylase 3/Nuclear receptor corepressor 2 (HDAC3/NCoR2) (Q9Y618 whole entry, further chain): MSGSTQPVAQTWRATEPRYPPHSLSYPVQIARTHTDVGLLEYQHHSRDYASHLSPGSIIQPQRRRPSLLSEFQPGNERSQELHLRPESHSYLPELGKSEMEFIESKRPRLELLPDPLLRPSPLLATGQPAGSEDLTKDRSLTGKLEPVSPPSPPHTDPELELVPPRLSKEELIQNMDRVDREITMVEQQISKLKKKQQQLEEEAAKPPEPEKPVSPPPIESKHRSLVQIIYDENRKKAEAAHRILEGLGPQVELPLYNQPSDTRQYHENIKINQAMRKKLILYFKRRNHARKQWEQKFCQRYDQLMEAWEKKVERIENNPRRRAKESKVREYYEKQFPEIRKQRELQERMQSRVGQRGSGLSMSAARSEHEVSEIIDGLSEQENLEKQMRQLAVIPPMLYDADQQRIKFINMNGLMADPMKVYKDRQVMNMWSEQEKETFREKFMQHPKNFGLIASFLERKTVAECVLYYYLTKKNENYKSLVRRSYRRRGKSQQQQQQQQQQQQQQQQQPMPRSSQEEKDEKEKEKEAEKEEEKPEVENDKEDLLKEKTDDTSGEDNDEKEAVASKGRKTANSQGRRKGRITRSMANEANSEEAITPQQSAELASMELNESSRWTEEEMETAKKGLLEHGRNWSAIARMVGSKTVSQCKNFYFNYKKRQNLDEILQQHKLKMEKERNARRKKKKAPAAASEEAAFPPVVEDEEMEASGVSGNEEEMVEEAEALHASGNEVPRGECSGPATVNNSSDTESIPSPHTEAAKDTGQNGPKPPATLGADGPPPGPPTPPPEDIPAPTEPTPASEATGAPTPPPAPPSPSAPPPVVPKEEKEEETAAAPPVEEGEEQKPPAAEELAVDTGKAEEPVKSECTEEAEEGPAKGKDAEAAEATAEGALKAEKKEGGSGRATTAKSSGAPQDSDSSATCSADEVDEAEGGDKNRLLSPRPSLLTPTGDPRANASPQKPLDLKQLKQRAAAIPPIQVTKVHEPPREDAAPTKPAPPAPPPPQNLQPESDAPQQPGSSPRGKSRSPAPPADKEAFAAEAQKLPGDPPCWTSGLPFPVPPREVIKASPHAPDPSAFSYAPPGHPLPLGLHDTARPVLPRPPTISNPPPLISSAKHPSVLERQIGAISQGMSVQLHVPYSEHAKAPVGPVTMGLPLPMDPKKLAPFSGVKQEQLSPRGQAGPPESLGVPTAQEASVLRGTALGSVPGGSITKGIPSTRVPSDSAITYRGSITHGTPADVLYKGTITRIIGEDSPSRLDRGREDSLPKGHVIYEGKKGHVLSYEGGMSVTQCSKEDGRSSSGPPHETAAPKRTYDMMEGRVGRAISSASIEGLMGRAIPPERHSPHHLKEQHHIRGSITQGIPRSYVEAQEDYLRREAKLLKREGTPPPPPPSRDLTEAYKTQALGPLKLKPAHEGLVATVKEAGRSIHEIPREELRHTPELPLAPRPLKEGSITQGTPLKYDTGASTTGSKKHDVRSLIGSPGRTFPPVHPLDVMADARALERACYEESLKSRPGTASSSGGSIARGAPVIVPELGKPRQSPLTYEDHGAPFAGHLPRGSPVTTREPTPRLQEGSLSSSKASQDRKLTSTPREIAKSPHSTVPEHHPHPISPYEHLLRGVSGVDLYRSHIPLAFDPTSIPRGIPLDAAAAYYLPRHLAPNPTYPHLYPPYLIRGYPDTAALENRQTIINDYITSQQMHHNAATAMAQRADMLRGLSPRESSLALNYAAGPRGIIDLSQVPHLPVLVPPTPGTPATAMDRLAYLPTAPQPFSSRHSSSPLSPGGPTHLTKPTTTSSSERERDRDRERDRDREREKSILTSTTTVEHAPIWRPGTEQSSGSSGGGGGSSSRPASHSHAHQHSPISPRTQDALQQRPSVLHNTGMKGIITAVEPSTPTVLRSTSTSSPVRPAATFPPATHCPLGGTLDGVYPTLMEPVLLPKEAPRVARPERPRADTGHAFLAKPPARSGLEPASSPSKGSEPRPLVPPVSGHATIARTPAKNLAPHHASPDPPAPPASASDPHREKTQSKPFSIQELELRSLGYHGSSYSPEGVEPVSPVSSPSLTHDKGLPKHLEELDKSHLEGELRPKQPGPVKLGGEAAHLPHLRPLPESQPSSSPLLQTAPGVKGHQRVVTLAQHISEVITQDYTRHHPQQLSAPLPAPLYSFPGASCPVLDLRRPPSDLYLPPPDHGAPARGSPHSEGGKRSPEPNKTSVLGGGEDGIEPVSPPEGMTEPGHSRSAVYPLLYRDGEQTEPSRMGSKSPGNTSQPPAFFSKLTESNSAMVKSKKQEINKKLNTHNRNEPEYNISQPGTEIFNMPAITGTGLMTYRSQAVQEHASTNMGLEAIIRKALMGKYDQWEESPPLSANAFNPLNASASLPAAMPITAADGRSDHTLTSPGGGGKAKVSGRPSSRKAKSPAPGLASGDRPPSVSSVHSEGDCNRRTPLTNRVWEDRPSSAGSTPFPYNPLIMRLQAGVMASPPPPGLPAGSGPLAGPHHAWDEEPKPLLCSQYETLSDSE

[2] = molecular target: T1, Protein deacetylase HDAC6 (Homo sapiens, UniProt Q9UBN7); test: Inhibition of recombinant HDAC6 (unknown origin) using Boc-Lys(acetyl)-AMC as substrate preincubated for 1 hr followed by substrate addition and measured after 2 hrs by fluorescence based micro plate reader analysis
T1 sequence (Q9UBN7 whole entry): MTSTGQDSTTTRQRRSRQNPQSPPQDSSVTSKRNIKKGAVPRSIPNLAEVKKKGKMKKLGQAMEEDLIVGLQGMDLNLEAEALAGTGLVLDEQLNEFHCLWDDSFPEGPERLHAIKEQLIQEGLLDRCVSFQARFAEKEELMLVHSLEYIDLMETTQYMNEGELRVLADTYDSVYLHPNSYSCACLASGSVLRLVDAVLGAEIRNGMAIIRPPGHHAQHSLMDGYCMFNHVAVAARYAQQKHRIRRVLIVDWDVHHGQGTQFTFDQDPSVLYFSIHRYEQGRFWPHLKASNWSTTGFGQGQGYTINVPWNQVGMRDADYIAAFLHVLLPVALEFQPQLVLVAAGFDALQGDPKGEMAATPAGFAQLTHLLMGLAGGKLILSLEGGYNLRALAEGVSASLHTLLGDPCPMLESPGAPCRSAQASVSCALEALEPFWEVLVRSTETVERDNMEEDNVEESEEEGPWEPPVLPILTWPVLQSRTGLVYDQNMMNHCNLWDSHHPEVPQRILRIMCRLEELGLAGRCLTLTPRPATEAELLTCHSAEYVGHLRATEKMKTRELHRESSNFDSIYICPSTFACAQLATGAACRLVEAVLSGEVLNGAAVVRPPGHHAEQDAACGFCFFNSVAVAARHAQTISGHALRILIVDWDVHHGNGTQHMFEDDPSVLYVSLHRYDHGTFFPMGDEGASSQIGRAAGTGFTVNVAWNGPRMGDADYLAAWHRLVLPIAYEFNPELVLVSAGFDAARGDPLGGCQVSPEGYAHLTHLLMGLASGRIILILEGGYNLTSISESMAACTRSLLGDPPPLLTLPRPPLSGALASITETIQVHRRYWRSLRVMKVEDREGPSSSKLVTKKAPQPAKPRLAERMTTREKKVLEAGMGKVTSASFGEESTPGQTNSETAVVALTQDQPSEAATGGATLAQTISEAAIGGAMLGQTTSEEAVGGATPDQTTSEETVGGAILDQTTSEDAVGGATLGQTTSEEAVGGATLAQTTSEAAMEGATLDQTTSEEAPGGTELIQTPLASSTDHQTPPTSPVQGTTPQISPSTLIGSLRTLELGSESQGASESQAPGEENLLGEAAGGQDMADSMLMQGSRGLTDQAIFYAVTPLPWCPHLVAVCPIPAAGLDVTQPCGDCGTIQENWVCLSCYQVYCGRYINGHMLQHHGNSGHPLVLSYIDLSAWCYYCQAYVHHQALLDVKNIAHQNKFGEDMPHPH

MV4-11 [3] = test: Antiproliferative activity against human MV4-11 cells at 50 uM after 48 hrs by CellTiter-Blue dye based spectrophotometric analysis; type: functional, cell-based
MV4-11 [4] = test: Induction of apoptosis in human MV4-11 cells harboring wild type p53/FLT3-ITD mutant assessed as cleavage of pro-caspase 3 at 50 to 200 nM after 24 hrs by Western blot analysis; type: functional, cell-based
Procedure, shortened: (§1)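 Cells (1,500,000 per well) grown 12 h, then drug-treated as specified. Lysed in RIPA buffer, sonicated, centrifuged, protein normalized by BCA. Run on 4–12% Bis-Tris gels in MES, transferred, probed overnight at 4 °C with primary antibodies at 1/1000. Actin served as reference for LC3-II quantitation.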

MV4-11 [5] = test: Down regulation of FTL3 in human MV4-11 cells harboring wild type p53/FLT3-ITD mutant at 50 to 200 nM after 24 hrs by Western blot analysis; type: functional, cell-based; procedure, shortened: as §1
MV4-11 [6] = test: Down regulation of STAT5 in human MV4-11 cells harboring wild type p53/FLT3-ITD mutant at 50 to 200 nM after 24 hrs by Western blot analysis; type: functional, cell-based; procedure, shortened: as §1
[7] = Mutagenecity in Salmonella typhimurium TA100 at 10 uM in presence of S9 liver homogenate after 2 to 3 days by mini-Ames test; type: toxicity; details: salmonella enterica subsp. enterica serovar typhimurium, s9, 10 µM
Procedure, shortened: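 Compound was tested at a final 10 μM undiluted plus four serial dilutions, with S9 mix and glucose/biotin/trace-histidine exposure solution, for 100 min at 37 °C. Reversion medium was added and cultures dispensed to 96 wells for 2–3 days at 37 °C. Yellow or partial-yellow wells were scored positive; 2-aminoanthracene was the positive control.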

MV4-11 [8] = test: Induction of apoptosis in human MV4-11 cells harboring wild type p53/FLT3-ITD mutant assessed as cleavage of pro-caspase 3 at 100 nM after 24 hrs by Western blot analysis; type: functional, cell-based; procedure, shortened: as §1
RS4-11 [9] = test: Induction of apoptosis in human RS4:11 cells harboring wild type p53/FLT3 assessed as cleavage of pro-caspase 3 at 100 nM after 24 hrs by Western blot analysis; type: functional, cell-based; procedure, shortened: as §1
[10] = Cmax in BALB/c mouse at 50 mg/kg, po via gavage after 24 hrs by Lc-MS/MS analysis; type: ADME, organism-based; set-up: dose 50 mg/kg, route oral; details: in vivo
[11] = Half life in BALB/c mouse at 50 mg/kg, po via gavage after 24 hrs by Lc-MS/MS analysis; type: ADME, organism-based; details: in vivo
[12] = AUC (0 to infinity) in BALB/c mouse at 50 mg/kg, po via gavage after 24 hrs by Lc-MS/MS analysis; type: ADME, organism-based; set-up: dose 50 mg/kg, time infinity, route oral; details: in vivo
[13] = Oral bioavailability in BALB/c mouse at 50 mg/kg dosed via gavage after 24 hrs by Lc-MS/MS analysis; type: ADME, organism-based; details: in vivo
MV4-11 [14] = test: Induction of apoptosis in human MV4-11 cells harboring wild type p53/FLT3-ITD mutant assessed as cleavage of pro-caspase 3 at 5000 nM after 24 hrs by Western blot analysis; type: functional, cell-based; procedure, shortened: as §1
RS4-11 [15] = test: Induction of apoptosis in human RS4:11 cells harboring wild type p53/FLT3 assessed as cleavage of pro-caspase 3 at 5000 nM after 24 hrs by Western blot analysis; type: functional, cell-based; procedure, shortened: as §1
MV4-11 [16] = test: cells; details: Homo sapiens, MV4-11, 48 h
MV4-11 [17] = test: Induction of apoptosis in human MV4-11 cells harboring wild type p53/FLT3-ITD mutant assessed as cleavage of pro-caspase 3 at 1000 to 5000 nM after 24 hrs by Western blot analysis; type: functional, cell-based; procedure, shortened: as §1
MV4-11 [18] = test: Inhibition of autophagy in human MV4-11 cells assessed as LC3-II degradation at 5 uM after 24 hrs by Western blot analysis; type: functional, cell-based; procedure, shortened: as §1

| Structure (SMILES) | pIC50 (Histone deacetylase 1) | pIC50 (Histone deacetylase 2) | pIC50 [1] | pIC50 [2] | other results |
| --- | --- | --- | --- | --- | --- |
| Cc1[nH]c2ccccc2c1CCNCc1ccc(/C=C/C(=O)NN2CCCC2)cc1 | 5.07 | < 5.00 | 5.51 | < 4.30 | Activity (MV4-11 [3]): inactive |
| CCCNNC(=O)c1ccc(CNC(=O)/C=C/c2ccccc2)cc1 |  |  |  |  | Activity (MV4-11 [4]): Active; Activity (MV4-11 [5]): Active; Activity (MV4-11 [6]): Active |
| CCCNNC(=O)c1ccc(CNCCc2c(C)[nH]c3ccccc23)cc1 | 7.53 | 6.97 | 7.70 | < 4.30 |  |
| COC(=O)CCNNC(=O)/C=C/c1ccc(CNCCc2c(C)[nH]c3ccccc23)cc1 | 5.96 | 5.38 | 6.51 | < 4.30 |  |
| CCCNNC(=O)c1ccc(CN(CCc2c(C)[nH]c3ccccc23)C(=O)OC(C)(C)C)cc1 | 7.54 | 6.56 | 7.90 | < 4.30 |  |
| Nc1ccc2cc3ccccc3cc2c1 [2-AMINOANTHRACENE] |  |  |  |  | Activity [7]: Toxic |
| Cc1[nH]c2ccccc2c1CCNCc1ccc(/C=C/C(=O)NNCCN)cc1 | 5.01 | < 5.00 | 5.28 | < 4.30 |  |
| Cc1[nH]c2ccccc2c1CCNCc1ccc(/C=C/C(=O)NN(C)C)cc1 | 4.96 | 4.89 | 6.00 | < 4.30 | Activity (MV4-11 [3]): inactive |
| CCCNNC(=O)c1cccc(CN(CCc2c(C)[nH]c3ccccc23)C(=O)OC(C)(C)C)c1 | 5.60 | < 5.30 | < 5.30 | < 4.30 |  |
| Cc1[nH]c2ccccc2c1CCNCc1ccc(/C=C/C(=O)NO)cc1 [PANOBINOSTAT] |  |  |  |  | Activity (MV4-11 [8]): Active; Activity (RS4-11 [9]): Active; Activity [7]: Toxic; Cmax [10]: 116 ng/mL; half-life [11]: 2.9 h; AUC(0-inf) [12]: 126 ng·h/mL; bioavailability [13]: 4.62% |
| CCCNNC(=O)c1ccc(NCc2ccccc2)cc1 | 7.80 | 7.17 | 8.21 | < 4.30 |  |
| O=C(CCCCCCC(=O)Nc1ccccc1)NO |  |  |  |  | Activity (MV4-11 [14]): Active; Activity (RS4-11 [15]): Active |
| CCCN(CC)NC(=O)/C=C/c1ccc(CNCCc2c(C)[nH]c3ccccc23)cc1 | 5.53 | 5.09 | 6.26 | < 4.30 |  |
| CCCCCCN(CCC)NC(=O)/C=C/c1ccc(CNCCc2c(C)[nH]c3ccccc23)cc1 | 5.54 | 5.01 | 6.84 | < 4.30 |  |
| CCCNNC(=O)c1ccc(CNCc2ccccc2)cc1 | 7.06 | 6.36 | 7.01 | < 4.30 | pEC50 (MV4-11 [16]): 6.76 |
| CCCN(CCC)NC(=O)/C=C/c1ccc(CNCCc2c(C)[nH]c3ccccc23)cc1 | 6.38 | 5.86 | 7.60 | < 4.30 |  |
| Cc1[nH]c2ccccc2c1CCNCc1ccc(/C=C/C(=O)NN2CCCCC2)cc1 | < 5.00 | < 5.00 | < 5.00 | < 4.30 | Activity (MV4-11 [3]): inactive |
| CCCNNC(=O)c1ccc(CN(Cc2ccccc2)C(=O)OC(C)(C)C)cc1 | 6.66 | 6.24 | 7.11 | < 4.30 |  |
| Cc1[nH]c2ccccc2c1CCNCc1ccc(/C=C/C(=O)NN(CCCO)CCCO)cc1 | < 5.00 | < 5.00 | < 5.00 | < 4.30 | Activity (MV4-11 [3]): inactive |
| CCCNNC(=O)c1ccc(NC(=O)c2ccccc2)cc1 | 7.03 | 6.32 | 7.31 | < 4.30 |  |
| Nc1ccccc1NC(=O)c1ccc(CNC(=O)OCc2cccnc2)cc1 |  |  |  |  | Activity (MV4-11 [17]): Active |
| CCCNNC(=O)c1ccc(OCc2ccccc2)cc1 | 7.25 | 6.76 | 7.61 | < 4.30 |  |
| CCCNNC(=O)/C=C/c1ccc(CN(CCc2c(C)[nH]c3ccccc23)C(=O)OC(C)(C)C)cc1 | 6.74 | 5.89 | 7.78 | < 4.30 |  |
| CCN(CC)CCCC(C)Nc1ccnc2cc(Cl)ccc12 (stereo not drawn) |  |  |  |  | inhibition (MV4-11 [18]): Active |
| CCCNNC(=O)c1cccc(CNCCc2c(C)[nH]c3ccccc23)c1 | 5.78 | 5.31 | 6.17 | < 4.30 |  |
| CCCCN(CCC)NC(=O)/C=C/c1ccc(CNCCc2c(C)[nH]c3ccccc23)cc1 | 6.68 | 5.49 | 6.64 | < 4.30 |  |
| Cc1[nH]c2ccccc2c1CCNCc1ccc(/C=C/C(=O)NNCCC#N)cc1 | 7.24 | 6.76 | 7.46 | < 4.30 |  |
| CCCCCN(CCC)NC(=O)/C=C/c1ccc(CNCCc2c(C)[nH]c3ccccc23)cc1 | 6.42 | 5.14 | 6.49 | < 4.30 |  |
